Experimental data of several laboratories.
LRRK2: Leucine-rich repeat serine/threonine-protein kinase 2 (LRRK2, Homo sapiens, UniProt Q5S007)
LRRK2 G2019S: Leucine-rich repeat serine/threonine-protein kinase 2 (LRRK2, Homo sapiens, UniProt Q5S007, G2019S)

Cc1cc(S(=O)(=O)N[C@H]2CC[C@H](CN3CCN(c4ccc(C5CCC(=O)NC5=O)cc4F)CC3)CC2)ccc1Nc1ncc(C(F)(F)F)c(N2CCC[C@](C)(O)C2)n1 (stereo partly drawn) — remaining binding (LRRK2; binding, competition with immobilised ligand; 1 µM): 6.6%
COc1ccc2[nH]c3c4[nH]c5ccc(OC)cc5c4c4c(c3c2c1)C(=O)NC4=O — remaining binding (LRRK2; binding; 1 µM): 2.8%
C=CC(=O)N1CCC([C@@H]2CCNc3c(C(N)=O)c(-c4ccc(Oc5ccccc5)cc4)nn32)CC1 — inhibition (LRRK2 G2019S; enzyme activity, inhibitor; 1 µM): 0%
CNS(=O)(=O)c1ccc(Nc2ncc(C(F)(F)F)c(N3CCC[C@](C)(O)C3)n2)c(C)c1 — remaining binding (LRRK2; binding, competition with immobilised ligand; 1 µM): 12%
C1=C/COCc2cc(ccc2OCCN2CCCC2)Nc2nccc(n2)-c2cccc(c2)COC/1 — remaining binding (LRRK2 G2019S; binding; 0.1 µM): 100%
CN1CCN(C(=O)c2ccc(NC(=O)Nc3ccc(N(C)c4ccnc(Nc5ccc(CS(C)(=O)=O)cc5)n4)cc3)cc2)CC1 — remaining binding (LRRK2 G2019S; binding; 1 µM): 71%
C[C@]1(O)CCCN(c2nc(Nc3ccc(S(=O)(=O)N[C@H]4CC[C@H](CN5CCN(c6ccc(C7CCC(=O)NC7=O)cc6F)CC5)CC4)cc3Cl)ncc2C(F)(F)F)C1 (stereo partly drawn) — remaining binding (LRRK2; binding, competition with immobilised ligand; 1 µM): 21%
CC#CC(=O)N1CCC[C@H]1c1nc(-c2ccc(C(=O)Nc3ccccn3)cc2)c2c(N)nccn12 — inhibition (LRRK2 G2019S; enzyme activity, inhibitor; 1 µM): 0%
Cc1ccc(NC(=O)c2ccnc(C(F)(F)F)c2)cc1-c1cc(OCCO)nc(N2CCOCC2)c1 — remaining binding (LRRK2; binding; 1 µM): 100%
C[C@]1(O)CCCN(c2nc(Nc3ccc(S(=O)(=O)N[C@H]4CC[C@H](CN5CCN(c6ccc(C7CCC(=O)NC7=O)cc6F)CC5)CC4)cc3F)ncc2C(F)(F)F)C1 (stereo partly drawn) — remaining binding (LRRK2 G2019S; binding, competition with immobilised ligand; 1 µM): 39%
Cc1cc(O)c(-c2ccc([C@@H](C)CN(C)C)cc2)c2c1[nH]c(=O)c1sccc12 — inhibition (LRRK2; enzyme activity, inhibitor; 0.1 µM): -15.8%
CCCCC(=O)Nc1ccc(-c2ccc3ncn(CCC)c(=O)c3c2)cn1 — remaining binding (LRRK2; binding, competition with immobilised ligand; 0.5 µM): 100%
